Data: ChEMBL document CHEMBL4689842, “EUbOPEN Chemogenomics Library wave 1” (2021)

System: HEK-293T
Test: Multiplex assay against HEK293T;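 on Population Tubulin-Different-Phenotype (%): share of the cells with healthy nuclei that show this phenotype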
Type: toxicity, cell-based
Details: human
Outline: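 Live cells carried four stains from seeding: Hoechst33342, BioTracker Green Microtubule Cytoskeleton Dye, MitoTracker Red and Annexin V Alexa Fluor 680. They were imaged on a CQ1 microscope at 37°C and 5% CO2 after compound addition. Using CellPathfinder machine-learning gating, cells were split into Hoechst high-intensity objects or normal cells, normal cells into healthy, pyknosed or fragmented nuclei, and pyknosed cells into mitotic or apoptotic; tubulin, mitochondrial-mass and membrane-permeability phenotypes are per cents of healthy-nucleus cells.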

[1] = 12 h, 1 µM, compound concentration 1 uM, replicate 1
[2] = 12 h, 1 µM, compound concentration 1 uM, replicate 2
[3] = 12 h, 10 µM, compound concentration 10 uM, replicate 1
[4] = 12 h, 10 µM, compound concentration 10 uM, replicate 2
[5] = 24 h, 1 µM, compound concentration 1 uM, replicate 1
[6] = 24 h, 1 µM, compound concentration 1 uM, replicate 2
[7] = 24 h, 10 µM, compound concentration 10 uM, replicate 1
[8] = 24 h, 10 µM, compound concentration 10 uM, replicate 2
[9] = 48 h, 1 µM, compound concentration 1 uM, replicate 1
[10] = 48 h, 1 µM, compound concentration 1 uM, replicate 2
[11] = 48 h, 10 µM, compound concentration 10 uM, replicate 1
[12] = 48 h, 10 µM, compound concentration 10 uM, replicate 2

## NC(=O)c1cccc(-c2cc(Nc3ccc(OC(F)(F)F)cc3)ncn2)c1
[1]
  Population Apoptotic (%): 23%
  Population Fragmented Nuclei (%): 12%
  Population Healthy Nuclei (%): 75%
  Population Hoechst High Intensity Objects (%): 7%
  Population Membrane Permeable-Phenotype (%): 4%
  Population Mitochondria Different-Phenotype (%): 5%
  Population Mitotic Cells (%): 76%
  Population Normal (%): 92%
  Population Pyknosed Nuclei (%): 12%
  Population Tubulin-Different-Phenotype (%): 3%
  Total Cell Count: 801
[2]
  Population Apoptotic (%): 9%
  Population Fragmented Nuclei (%): 7%
  Population Healthy Nuclei (%): 88%
  Population Hoechst High Intensity Objects (%): 1%
  Population Membrane Permeable-Phenotype (%): 0%
  Population Mitochondria Different-Phenotype (%): 10%
  Population Mitotic Cells (%): 90%
  Population Normal (%): 98%
  Population Pyknosed Nuclei (%): 4%
  Population Tubulin-Different-Phenotype (%): 5%
  Total Cell Count: 1607
[3]
  Population Apoptotic (%): 18%
  Population Fragmented Nuclei (%): 15%
  Population Healthy Nuclei (%): 54%
  Population Hoechst High Intensity Objects (%): 17%
  Population Membrane Permeable-Phenotype (%): 4%
  Population Mitochondria Different-Phenotype (%): 4%
  Population Mitotic Cells (%): 81%
  Population Normal (%): 82%
  Population Pyknosed Nuclei (%): 29%
  Population Tubulin-Different-Phenotype (%): 4%
  Total Cell Count: 597
[4]
  Population Apoptotic (%): 24%
  Population Fragmented Nuclei (%): 4%
  Population Healthy Nuclei (%): 89%
  Population Hoechst High Intensity Objects (%): 2%
  Population Membrane Permeable-Phenotype (%): 0%
  Population Mitochondria Different-Phenotype (%): 14%
  Population Mitotic Cells (%): 75%
  Population Normal (%): 97%
  Population Pyknosed Nuclei (%): 6%
  Population Tubulin-Different-Phenotype (%): 6%
  Total Cell Count: 1186
[5]
  Population Apoptotic (%): 22%
  Population Fragmented Nuclei (%): 12%
  Population Healthy Nuclei (%): 81%
  Population Hoechst High Intensity Objects (%): 4%
  Population Membrane Permeable-Phenotype (%): 7%
  Population Mitochondria Different-Phenotype (%): 3%
  Population Mitotic Cells (%): 77%
  Population Normal (%): 95%
  Population Pyknosed Nuclei (%): 5%
  Population Tubulin-Different-Phenotype (%): 4%
  Total Cell Count: 1111
[6]
  Population Apoptotic (%): 3%
  Population Fragmented Nuclei (%): 23%
  Population Healthy Nuclei (%): 74%
  Population Hoechst High Intensity Objects (%): 3%
  Population Membrane Permeable-Phenotype (%): 4%
  Population Mitochondria Different-Phenotype (%): 2%
  Population Mitotic Cells (%): 96%
  Population Normal (%): 96%
  Population Pyknosed Nuclei (%): 2%
  Population Tubulin-Different-Phenotype (%): 6%
  Total Cell Count: 2709
[7]
  Population Apoptotic (%): 17%
  Population Fragmented Nuclei (%): 16%
  Population Healthy Nuclei (%): 66%
  Population Hoechst High Intensity Objects (%): 11%
  Population Membrane Permeable-Phenotype (%): 3%
  Population Mitochondria Different-Phenotype (%): 4%
  Population Mitotic Cells (%): 82%
  Population Normal (%): 88%
  Population Pyknosed Nuclei (%): 17%
  Population Tubulin-Different-Phenotype (%): 6%
  Total Cell Count: 593
[8]
  Population Apoptotic (%): 4%
  Population Fragmented Nuclei (%): 9%
  Population Healthy Nuclei (%): 85%
  Population Hoechst High Intensity Objects (%): 3%
  Population Membrane Permeable-Phenotype (%): 1%
  Population Mitochondria Different-Phenotype (%): 6%
  Population Mitotic Cells (%): 95%
  Population Normal (%): 96%
  Population Pyknosed Nuclei (%): 4%
  Population Tubulin-Different-Phenotype (%): 11%
  Total Cell Count: 1486

## O=C(Nc1ccc(Cl)cc1)Nc1cccc(-c2cccc(N3CCCC3)n2)c1
[1]
  Population Apoptotic (%): 51%
  Population Fragmented Nuclei (%): 10%
  Population Hoechst High Intensity Objects (%): 12%
  Population Membrane Permeable-Phenotype (%): 2%
  Population Mitochondria Different-Phenotype (%): 63%
  Population Mitotic Cells (%): 48%
  Population Normal (%): 87%
  Population Pyknosed Nuclei (%): 45%
  Population Tubulin-Different-Phenotype (%): 46%
[2]
  Population Apoptotic (%): 17%
  Population Fragmented Nuclei (%): 5%
  Population Healthy Nuclei (%): 43%
  Population Hoechst High Intensity Objects (%): 5%
  Population Membrane Permeable-Phenotype (%): 16%
  Population Mitochondria Different-Phenotype (%): 6%
  Population Mitotic Cells (%): 82%
  Population Normal (%): 94%
  Population Pyknosed Nuclei (%): 51%
  Population Tubulin-Different-Phenotype (%): 17%
[3]
  Population Apoptotic (%): 85%
  Population Fragmented Nuclei (%): 31%
  Population Healthy Nuclei (%): 2%
  Population Hoechst High Intensity Objects (%): 32%
  Population Membrane Permeable-Phenotype (%): 66%
  Population Mitochondria Different-Phenotype (%): 0%
  Population Mitotic Cells (%): 14%
  Population Normal (%): 68%
  Population Pyknosed Nuclei (%): 65%
  Population Tubulin-Different-Phenotype (%): 33%
[4]
  Population Apoptotic (%): 46%
  Population Fragmented Nuclei (%): 7%
  Population Healthy Nuclei (%): 14%
  Population Hoechst High Intensity Objects (%): 9%
  Population Membrane Permeable-Phenotype (%): 70%
  Population Mitochondria Different-Phenotype (%): 10%
  Population Mitotic Cells (%): 53%
  Population Normal (%): 90%
  Population Pyknosed Nuclei (%): 78%
  Population Tubulin-Different-Phenotype (%): 60%
[5]
  Population Apoptotic (%): 49%
  Population Fragmented Nuclei (%): 9%
  Population Healthy Nuclei (%): 47%
  Population Hoechst High Intensity Objects (%): 11%
  Population Membrane Permeable-Phenotype (%): 9%
  Population Mitochondria Different-Phenotype (%): 38%
  Population Mitotic Cells (%): 50%
  Population Normal (%): 88%
  Population Pyknosed Nuclei (%): 43%
  Population Tubulin-Different-Phenotype (%): 37%
[6]
  Population Apoptotic (%): 9%
  Population Fragmented Nuclei (%): 8%
  Population Healthy Nuclei (%): 60%
  Population Hoechst High Intensity Objects (%): 3%
  Population Membrane Permeable-Phenotype (%): 24%
  Population Mitochondria Different-Phenotype (%): 2%
  Population Mitotic Cells (%): 90%
  Population Normal (%): 96%
  Population Pyknosed Nuclei (%): 30%
  Population Tubulin-Different-Phenotype (%): 28%
[7]
  Population Apoptotic (%): 85%
  Population Fragmented Nuclei (%): 43%
  Population Healthy Nuclei (%): 6%
  Population Hoechst High Intensity Objects (%): 45%
  Population Membrane Permeable-Phenotype (%): 0%
  Population Mitochondria Different-Phenotype (%): 50%
  Population Mitotic Cells (%): 14%
  Population Normal (%): 54%
  Population Pyknosed Nuclei (%): 50%
  Population Tubulin-Different-Phenotype (%): 66%
[8]
  Population Apoptotic (%): 56%
  Population Fragmented Nuclei (%): 8%
  Population Healthy Nuclei (%): 14%
  Population Hoechst High Intensity Objects (%): 30%
  Population Membrane Permeable-Phenotype (%): 43%
  Population Mitochondria Different-Phenotype (%): 12%
  Population Mitotic Cells (%): 43%
  Population Normal (%): 69%
  Population Pyknosed Nuclei (%): 76%
  Population Tubulin-Different-Phenotype (%): 56%
[9]
  Population Apoptotic (%): 47%
  Population Fragmented Nuclei (%): 11%
  Population Healthy Nuclei (%): 57%
  Population Hoechst High Intensity Objects (%): 9%
  Population Membrane Permeable-Phenotype (%): 5%
  Population Mitochondria Different-Phenotype (%): 14%
  Population Mitotic Cells (%): 52%
  Population Normal (%): 90%
  Population Pyknosed Nuclei (%): 30%
  Population Tubulin-Different-Phenotype (%): 38%
[10]
  Population Apoptotic (%): 7%
  Population Fragmented Nuclei (%): 5%
  Population Healthy Nuclei (%): 82%
  Population Hoechst High Intensity Objects (%): 2%
  Population Membrane Permeable-Phenotype (%): 26%
  Population Mitochondria Different-Phenotype (%): 0%
  Population Mitotic Cells (%): 92%
  Population Normal (%): 97%
  Population Pyknosed Nuclei (%): 11%
  Population Tubulin-Different-Phenotype (%): 19%
[11]
  Population Apoptotic (%): 80%
  Population Fragmented Nuclei (%): 61%
  Population Healthy Nuclei (%): 7%
  Population Hoechst High Intensity Objects (%): 40%
  Population Membrane Permeable-Phenotype (%): 25%
  Population Mitochondria Different-Phenotype (%): 50%
  Population Mitotic Cells (%): 19%
  Population Normal (%): 59%
  Population Pyknosed Nuclei (%): 30%
  Population Tubulin-Different-Phenotype (%): 87%
[12]
  Population Apoptotic (%): 52%
  Population Fragmented Nuclei (%): 22%
  Population Healthy Nuclei (%): 22%
  Population Hoechst High Intensity Objects (%): 26%
  Population Membrane Permeable-Phenotype (%): 72%
  Population Mitochondria Different-Phenotype (%): 6%
  Population Mitotic Cells (%): 47%
  Population Normal (%): 73%
  Population Pyknosed Nuclei (%): 54%
  Population Tubulin-Different-Phenotype (%): 79%
